# Results published in ChEMBL document CHEMBL4513216, “Probing the Open Global Health Chemical Diversity Library for Multistage-Active Starting Points for Next-Generation Antimalarials” (ACS Infect Dis, 2020).
# Assay: Toxicity liver stage against HepG2, at 10uM
# Type: cell-based
# Set-up: test concentration 10 uM, cell line HepG2-A16-CD81EGFP
# Conditions: human, HepG2-A16-CD81EGFP cells; read-out: INHIBITION
# Outline: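 Uninfected HepG2-A16-CD81EGFP cells, 3 × 10^3 per well, 1536-well, plated on prespotted compound at 10 μM final, parasite-free screening media added to match infected plates; puromycin 10 μM positive, DMSO 0.5% negative; run in parallel with 48 h PbLuc assay at 37 °C, 5% CO2; viability by CellTiter-Glo luminescence, normalized to controls.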
row,Compound,cytotoxicity at 10 µM
1,COC(=O)C1CCN(C(=O)CN2CCN(c3cccc(C)c3)CC2)CC1,-17.5%
2,O=C(NC[C@H]1C[C@@H]2CCN1C[C@@H]2CN1CCCCC1)Nc1ccsc1,-1.31%
3,Cc1nn(C)cc1CN1CCCCCC1c1ccccc1Cl (stereo not given),7.49%
4,C=C(C)Cn1c(=O)nc(N)c2c(-c3ccc(OC)cc3)csc21,-26%
5,Cc1cnc2n(c1=O)C(CC(=O)NCc1ccco1)CS2 (stereo not given),-5.52%
6,O=S(=O)(c1cccnc1)N1CCN(Cc2nc(-c3ccco3)cs2)CC1,5.94%
7,COc1ncccc1C(=O)N1CC(c2nc(-c3ccccn3)no2)C1,3.19%
8,CN(C)CC1CSCCCN1C(=O)c1ccc(-c2ccccc2)cc1 (stereo not given),4.54%
9,CN(C)CC(=O)N1CCC2(CC1)CN(Cc1ccccc1)C2,5.03%
10,O=C(c1ccco1)N1CCC2(CCC(=O)N2Cc2ccccc2)CC1,7.59%
11,CCN1C(=O)CC(c2ccccc2)C12CCN(c1ncc(C)cn1)CC2 (stereo not given),-2.6%
12,CC(=O)NCC(=O)N1CCc2nc(C)nc(C)c2CC1,-12%
13,Cc1nccc([C@H]2C[C@@H]3CCN(S(C)(=O)=O)C[C@H]3O2)n1,-0.522%
14,CC(C)NC(=O)c1ccc2c(c1)nc1n2CCN(Cc2ccccc2)C1,6.61%
15,CCn1c(O)c(C(C)=O)c2cc(C)ccc21,-8.24%
16,O=C(C1CC1)N1CC[C@H](O)[C@@H]1Cc1ccccc1,1.93%
17,O=C(c1ccnn1COc1ccc(Cl)cc1)N1CCSCC1,-4.56%
18,Cc1cc(=O)n(CC(=O)NCC2CCCO2)c(-c2cccc(Cl)c2)n1 (stereo not given),-11%
19,CN1C[C@@H](C(=O)NC(C)(C)C)[C@@]2(COc3ccc(F)cc3C2=O)C1,1.5%
20,Cc1ccccc1C(=O)N1C[C@@H](O)[C@H](N2CCOCC2)C1,9.3%
21,CN1CCC(c2cnc(NCc3nccn3C)cn2)CC1,-5.91%
22,CC(=O)N1CCCC(c2ccc(Nc3nc(C)cc(C)n3)cn2)C1 (stereo not given),-4.09%
23,COc1cccc(N2CCN(C(=O)c3ccc(=O)n(C)c3)CC2)c1,-7.81%
24,COc1ccccc1CC(C)CC(=O)NC(C)C (stereo not given),6.16%
25,CCn1cc(C(=O)NCC2(C(N)=O)CCOCC2)c2ccccc21,0.969%
26,CCC(CNC(=O)c1ccc(C(N)=O)cc1)Oc1cccc(F)c1 (stereo not given),-39.5%
27,O=C(NCc1nc(C2CC2)no1)N1CCOC(c2ccccc2)C1 (stereo not given),-45.2%
28,N#CCCn1cnc2c(Br)cccc2c1=O,4.65%

row,Compound,cytotoxicity at 10 µM
1,Cc1nn(C)c(Cl)c1C1CCCN1CC(=O)N1CCOCC1 (stereo not given),3.41%
2,O=S(=O)(c1ccc(F)cc1F)N1CCCCC1c1nnc2n1CCCC2 (stereo not given),2.22%
3,CCNC(=O)CCC(=O)NC1(c2cccc(Br)c2)CC1,8.64%
4,COc1cccnc1NC(=O)COc1ccc(F)cc1F,8.68%
5,O=C(NC1CCC(C(=O)N2CCSCC2)CC1)N1CCC1 (stereo not given),12.7%
6,Cc1cnn(CC2CCCCN2CC(=O)Nc2cccnc2)c1 (stereo not given),3.5%
7,CC(C)N(C)C(=O)C1CCN(Cc2cc3c(cc2O)CCC3)CC1,6.15%
8,CC(C)NC(=O)CN(C)C1CCN(c2cnc3ccccc3n2)CC1,-6.14%
9,COCC(C)(CCO)NC(=O)Nc1cccc(F)c1C (stereo not given),7.94%
10,CN(Cc1ccccn1)C(=O)c1ccc2c(c1O)OC(C)(C)C2,-11.8%
11,COc1cccc(CC(=O)NC2CCCc3cn[nH]c32)c1 (stereo not given),12.5%
12,Cn1nccc1NCc1cc2cc(F)ccc2o1,8.57%
13,Cc1ccc(C)c(OCc2nnc(SCC3CCCN(C)C3)o2)c1 (stereo not given),5.24%
14,Cc1cnc2c(c1)N(C(=O)c1ccc(=O)n(C)c1)CCO2,0.965%
15,COc1ccc(-n2cnnc2SCCC#N)cn1,22.2%
16,CCC(CNC(=O)c1cc(OC)ccc1Br)N1CCc2ccccc2C1 (stereo not given),-6.78%
17,CN1CCN(Cc2ccccc2CNC(=O)c2ccc(Br)cc2)CC1,4.44%
18,CN(C(=O)c1cccc(C(=O)NCC(F)(F)F)c1)c1ccccc1,-14.8%
19,Cc1cccc(N2CCOCC3(C2)CN(c2cncnc2)C(=O)CO3)n1 (stereo not given),5.88%
20,Cn1ccc(C(=O)NC2CCC23CCN(C(=O)c2ccccn2)CC3)c1 (stereo not given),-71.7%
21,COCCO[C@@H]1CCN(C(=O)c2ccc[nH]2)[C@H]1Cc1cnn(C)c1,-71.7%
22,O=C(c1cc(C2CC2)on1)N1CC[C@]2(C[C@H](Oc3cccnc3)CO2)C1,-9.63%
23,CC(C)c1cc(NC(CO)CO)n2nccc2n1,6.33%
24,CNC(=O)c1cn2cc(-c3ccccc3Cl)n(CC3CC3)c(=O)c2n1,0.562%
25,O=C(CN1C(=O)CCNC1=O)N1CCC(c2ccc(F)cc2)C1 (stereo not given),4.3%
26,N#Cc1ccccc1CN1CCCC(c2nccn2CC2CC2)C1 (stereo not given),2.84%
27,Nc1ccncc1-n1cc(CCO)cn1,0.769%
